In ChEMBL document CHEMBL3352430, “4-Aminopyridyl-based CYP51 inhibitors as anti-Trypanosoma cruzi drug leads with improved pharmacokinetic profile and in vivo potency” (J Med Chem, 2014):

Assays:
[1] = system: Intestine; assay: Drug uptake in mouse intestine at 50 mg/kg, po in 20% HP-beta-CD measured at 8 hrs post dose; assay type: ADME, organism-based; parameters: dose 50 mg/kg, route oral; conditions: in vivo
Outline: (§1)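 Female Swiss Webster mice, 8 weeks old, given a single 50 mg/kg oral gavage dose in 20% HPβCD or 20% Kolliphor. Tissues taken from three mice at 2 and 8 h post dose. Homogenized by probe sonication in PBS (1:4 w/v), protein precipitated with acetonitrile, and compound measured by LC-MS/MS in μM.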

[2] = system: Liver; assay: Drug uptake in mouse liver at 50 mg/kg, po in 20% Kolliphor measured at 8 hrs post dose; assay type: ADME, organism-based; parameters: dose 50 mg/kg, route oral; conditions: in vivo; outline: as §1
[3] = system: Lung; assay: Drug uptake in mouse lung at 50 mg/kg, po in 20% Kolliphor measured at 8 hrs post dose; assay type: ADME, organism-based; parameters: dose 50 mg/kg, route oral; conditions: in vivo; outline: as §1
[4] = system: Heart; assay: Drug uptake in mouse heart at 50 mg/kg, po in 20% Kolliphor measured at 8 hrs post dose; assay type: ADME, organism-based; parameters: dose 50 mg/kg, route oral; conditions: in vivo; outline: as §1
[5] = Drug uptake in mouse fat at 50 mg/kg, po in 20% Kolliphor measured at 8 hrs post dose; assay type: ADME, organism-based, Adipose tissue; parameters: dose 50 mg/kg, route oral; conditions: in vivo; outline: as §1
[6] = Drug uptake in mouse skeletal muscle at 50 mg/kg, po in 20% Kolliphor measured at 8 hrs post dose; assay type: ADME, organism-based, Muscle tissue; parameters: dose 50 mg/kg, route oral; conditions: in vivo; outline: as §1
[7] = system: Brain; assay: Drug uptake in mouse brain at 50 mg/kg, po in 20% Kolliphor measured at 8 hrs post dose; assay type: ADME, organism-based; parameters: dose 50 mg/kg, route oral; conditions: in vivo; outline: as §1
[8] = system: Brain; assay: Drug uptake in mouse brain at 50 mg/kg, po in 20% Kolliphor measured at 2 hrs post dose; assay type: ADME, organism-based; parameters: dose 50 mg/kg, route oral; conditions: in vivo; outline: as §1
[9] = system: Brain; assay: Drug uptake in mouse brain at 50 mg/kg, po in 20% HP-beta-CD measured at 8 hrs post dose; assay type: ADME, organism-based; parameters: dose 50 mg/kg, route oral; conditions: in vivo; outline: as §1
[10] = system: Liver; assay: Drug uptake in mouse liver at 50 mg/kg, po in 20% HP-beta-CD measured at 8 hrs post dose; assay type: ADME, organism-based; parameters: dose 50 mg/kg, route oral; conditions: in vivo; outline: as §1
[11] = system: Lung; assay: Drug uptake in mouse lung at 50 mg/kg, po in 20% HP-beta-CD measured at 8 hrs post dose; assay type: ADME, organism-based; parameters: dose 50 mg/kg, route oral; conditions: in vivo; outline: as §1
[12] = system: Heart; assay: Drug uptake in mouse heart at 50 mg/kg, po in 20% HP-beta-CD measured at 8 hrs post dose; assay type: ADME, organism-based; parameters: dose 50 mg/kg, route oral; conditions: in vivo; outline: as §1
[13] = Drug uptake in mouse fat at 50 mg/kg, po in 20% HP-beta-CD measured at 8 hrs post dose; assay type: ADME, organism-based, Adipose tissue; parameters: dose 50 mg/kg, route oral; conditions: in vivo; outline: as §1
[14] = Drug uptake in mouse skeletal muscle at 50 mg/kg, po in 20% HP-beta-CD measured at 8 hrs post dose; assay type: ADME, organism-based, Muscle tissue; parameters: dose 50 mg/kg, route oral; conditions: in vivo; outline: as §1
[15] = system: Trypanosoma cruzi; assay: Antitrypanosomal activity against Trypanosoma cruzi Y luc infected in mouse assessed as inhibition of parasitemia at 50 mg/kg, po bid in 20% Kolliphor administered for 4 consecutive days starting on day 3 of infection measured on day 7 post infection relative to vehicle-treated control; assay type: functional
Outline: (§2)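 Female Swiss Webster mice, 8 weeks old, infected ip with 10^5 T. cruzi Y luc trypomastigotes. Only mice with detectable luminescence on day 3 were treated. Compound given by oral gavage bid for four days, as a suspension in 20% HPβCD or a solution in 20% Kolliphor, five mice per group. Vehicle group and benznidazole 50 mg/kg served as controls. On day 7, mice were injected ip with 150 mg/kg d-luciferin and imaged after 5 min under isoflurane. Percent inhibition calculated against untreated mice; two-tailed paired t test.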

[16] = system: C2C12; assay: Cytotoxicity against mouse C2C12 cells up to 10 uM; assay type: cell-based
Outline: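 Mouse C2C12 myoblasts infected with T. cruzi CA-I/72, then exposed at 24 h postinfection to compound at 10 μM down to 5 pM in 5-fold steps for 72 h at 37 °C. Cells fixed in paraformaldehyde, stained with DAPI and scored by automated imaging. Triplicate wells; uninfected and infected untreated wells as controls.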

[17] = Half life in mouse at 50 mg/kg, po in 20% Kolliphor; assay type: ADME, organism-based; parameters: dose 50 mg/kg, route oral; conditions: in vivo
Outline: (§3)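 Female Swiss Webster mice, 8 weeks old, given one oral gavage dose of 50 mg/kg as a 10 mg/mL preparation in the named vehicle (20% HPβCD suspension or 20% Kolliphor). Plasma sampled at about 0.25, 0.5, 1, 2, 4, 6, 8, 12 and 24 h, n = 3 per time point. Protein precipitated with 5 volumes acetonitrile, filtered, then LC-MS/MS. Values are averages of three mice.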

[18] = Half life in mouse at 50 mg/kg, po in 20% HP-beta-CD; assay type: ADME, organism-based; parameters: dose 50 mg/kg, route oral; conditions: in vivo; outline: as §3
[19] = Tmax in mouse at 50 mg/kg, po in 20% Kolliphor; assay type: ADME, organism-based; parameters: dose 50 mg/kg, route oral; conditions: in vivo; outline: as §3
[20] = Tmax in mouse at 50 mg/kg, po in 20% HP-beta-CD; assay type: ADME, organism-based; parameters: dose 50 mg/kg, route oral; conditions: in vivo; outline: as §3
[21] = Cmax in mouse at 50 mg/kg, po in 20% Kolliphor; assay type: ADME, organism-based; parameters: dose 50 mg/kg, route oral; conditions: in vivo; outline: as §3
[22] = Cmax in mouse at 50 mg/kg, po in 20% HP-beta-CD; assay type: ADME, organism-based; parameters: dose 50 mg/kg, route oral; conditions: in vivo; outline: as §3
[23] = AUClast in mouse at 50 mg/kg, po in 20% Kolliphor; assay type: ADME, organism-based; parameters: time 0 - last, dose 50 mg/kg, route oral; conditions: plasma; outline: as §3
[24] = AUClast in mouse at 50 mg/kg, po in 20% HP-beta-CD; assay type: ADME, organism-based, Plasma; parameters: time 0 - last, dose 50 mg/kg, route oral; conditions: plasma; outline: as §3
[25] = Clearance in mouse at 50 mg/kg, po in 20% Kolliphor; assay type: ADME, organism-based; parameters: dose 50 mg/kg, route oral; conditions: in vivo; outline: as §3
[26] = Clearance in mouse at 50 mg/kg, po in 20% HP-beta-CD; assay type: ADME, organism-based; parameters: dose 50 mg/kg, route oral; conditions: in vivo; outline: as §3
[27] = system: Intestine; assay: Drug uptake in mouse intestine at 50 mg/kg, po in 20% Kolliphor measured at 8 hrs post dose; assay type: ADME, organism-based; parameters: dose 50 mg/kg, route oral; conditions: in vivo; outline: as §1
[28] = system: Hepatocyte; assay: Cytotoxicity against mouse hepatocytes assessed as growth inhibition after 72 hrs by Cell Titer Glo assay
[29] = system: Cardiomyocyte; assay: Cytotoxicity against mouse cardiomyocytes assessed as growth inhibition after 72 hrs by Cell Titer Glo assay
[30] = molecular target: Sterol 14-alpha demethylase (Trypanosoma cruzi (strain CL Brener), UniProt Q7Z1V1); assay: Binding affinity to Trypanosoma cruzi CYP51 by UV-vis titration method; conditions: read-out: Kd(app)
[31] = Ratio of Kd(app) for Trypanosoma cruzi CYP51 to EC50 for Trypanosoma cruzi amastigotes infected in mouse C2C12 cells
Outline: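 Ratio of apparent KD to EC50. Apparent KD was approximated from UV–vis spectrophotometric titration of T. cruzi CYP51 in aqueous solution. […] Compounds were added 24 h postinfection at 10 μM down to 5 pM for 72 h at 37 °C, 5% CO2. Fixed cells were DAPI-stained and imaged, in triplicate.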

[32] = system: Trypanosoma cruzi; assay: Antitrypanosomal activity against Trypanosoma cruzi Y luc infected in mouse assessed as inhibition of parasitemia at 25 mg/kg, po bid in 20% Kolliphor administered for 4 consecutive days starting on day 3 of infection measured on day 7 post infection relative to vehicle-treated control; assay type: functional; outline: as §2
[33] = system: Liver microsome; assay: Half life in human liver microsomes; assay type: ADME
[34] = system: Liver microsome; assay: Half life in rat liver microsomes; assay type: ADME
[35] = system: Liver; assay: Half life in mouse liver microsomes; assay type: ADME
[36] = molecular target: T1, Cytochrome P450 1A2 (Homo sapiens, UniProt P05177); assay: Inhibition of CYP1A2 in human liver microsomes at 1 uM; assay type: ADME
T1 sequence (P05177 whole entry): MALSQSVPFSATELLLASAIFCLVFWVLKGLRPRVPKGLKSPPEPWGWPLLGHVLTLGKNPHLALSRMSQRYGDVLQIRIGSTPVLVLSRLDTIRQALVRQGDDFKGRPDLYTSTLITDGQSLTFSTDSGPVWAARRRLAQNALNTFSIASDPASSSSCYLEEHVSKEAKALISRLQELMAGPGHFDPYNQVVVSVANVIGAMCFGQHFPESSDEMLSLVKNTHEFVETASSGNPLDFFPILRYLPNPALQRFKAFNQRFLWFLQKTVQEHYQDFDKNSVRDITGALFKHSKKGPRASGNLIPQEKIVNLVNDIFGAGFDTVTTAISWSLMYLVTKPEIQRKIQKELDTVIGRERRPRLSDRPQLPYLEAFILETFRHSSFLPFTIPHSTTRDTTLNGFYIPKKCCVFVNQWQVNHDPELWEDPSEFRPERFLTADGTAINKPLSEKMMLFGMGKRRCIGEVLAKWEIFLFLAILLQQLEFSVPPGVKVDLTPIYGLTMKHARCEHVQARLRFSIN

[37] = molecular target: Cytochrome P450 2C9 (Homo sapiens, UniProt P11712); assay: Inhibition of CYP2C9 in human liver microsomes at 1 uM; assay type: ADME
[38] = molecular target: Cytochrome P450 2D6 (Homo sapiens, UniProt P10635); assay: Inhibition of CYP2D6 in human liver microsomes at 1 uM; assay type: ADME
[39] = molecular target: Cytochrome P450 3A4 (Homo sapiens, UniProt P08684); assay: Inhibition of CYP3A4 in human liver microsomes at 1 uM; assay type: ADME
[40] = system: Trypanosoma cruzi; assay: Antitrypanosomal activity against Trypanosoma cruzi amastigotes infected in mouse C2C12 cells after 72 hrs by DAPI staining method; assay type: functional, organism-based; conditions: C2C12, 72 h
[41] = system: Trypanosoma cruzi; assay: Antitrypanosomal activity against Trypanosoma cruzi Y luc infected in mouse assessed as inhibition of parasitemia at 40 mg/kg, ip bid in 60% DMSO administered for 4 consecutive days starting on day 3 of infection measured on day 7 post infection relative to vehicle-treated control

Chain of Cytochrome P450 3A4 (P08684 whole entry): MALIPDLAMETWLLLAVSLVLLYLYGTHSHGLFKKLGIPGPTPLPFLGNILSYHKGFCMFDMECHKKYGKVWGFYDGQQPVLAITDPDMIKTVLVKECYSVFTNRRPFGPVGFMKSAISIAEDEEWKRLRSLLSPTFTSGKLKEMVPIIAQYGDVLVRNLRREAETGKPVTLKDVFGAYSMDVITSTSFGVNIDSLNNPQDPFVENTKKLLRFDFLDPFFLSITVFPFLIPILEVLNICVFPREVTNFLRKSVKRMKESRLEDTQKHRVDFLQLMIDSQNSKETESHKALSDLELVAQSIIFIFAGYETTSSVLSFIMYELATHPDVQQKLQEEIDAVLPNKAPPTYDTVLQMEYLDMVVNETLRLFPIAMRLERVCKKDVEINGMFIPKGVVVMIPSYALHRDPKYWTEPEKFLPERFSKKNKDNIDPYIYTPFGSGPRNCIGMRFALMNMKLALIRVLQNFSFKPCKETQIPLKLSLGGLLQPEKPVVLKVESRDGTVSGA
Chain of Cytochrome P450 2D6 (P10635 whole entry): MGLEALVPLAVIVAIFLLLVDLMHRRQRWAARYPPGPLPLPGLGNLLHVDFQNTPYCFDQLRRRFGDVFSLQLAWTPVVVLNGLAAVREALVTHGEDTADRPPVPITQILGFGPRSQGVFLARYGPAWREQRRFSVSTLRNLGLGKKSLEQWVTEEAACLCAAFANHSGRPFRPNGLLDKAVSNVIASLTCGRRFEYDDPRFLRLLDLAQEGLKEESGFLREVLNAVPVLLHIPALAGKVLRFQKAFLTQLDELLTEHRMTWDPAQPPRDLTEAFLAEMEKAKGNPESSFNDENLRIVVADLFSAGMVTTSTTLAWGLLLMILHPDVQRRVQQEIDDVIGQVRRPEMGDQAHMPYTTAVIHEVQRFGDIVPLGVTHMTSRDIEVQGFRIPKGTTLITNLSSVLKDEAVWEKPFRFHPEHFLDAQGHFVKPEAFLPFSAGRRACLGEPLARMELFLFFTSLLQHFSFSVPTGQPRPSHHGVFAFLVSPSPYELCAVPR
Chain of Sterol 14-alpha demethylase (Q7Z1V1 whole entry): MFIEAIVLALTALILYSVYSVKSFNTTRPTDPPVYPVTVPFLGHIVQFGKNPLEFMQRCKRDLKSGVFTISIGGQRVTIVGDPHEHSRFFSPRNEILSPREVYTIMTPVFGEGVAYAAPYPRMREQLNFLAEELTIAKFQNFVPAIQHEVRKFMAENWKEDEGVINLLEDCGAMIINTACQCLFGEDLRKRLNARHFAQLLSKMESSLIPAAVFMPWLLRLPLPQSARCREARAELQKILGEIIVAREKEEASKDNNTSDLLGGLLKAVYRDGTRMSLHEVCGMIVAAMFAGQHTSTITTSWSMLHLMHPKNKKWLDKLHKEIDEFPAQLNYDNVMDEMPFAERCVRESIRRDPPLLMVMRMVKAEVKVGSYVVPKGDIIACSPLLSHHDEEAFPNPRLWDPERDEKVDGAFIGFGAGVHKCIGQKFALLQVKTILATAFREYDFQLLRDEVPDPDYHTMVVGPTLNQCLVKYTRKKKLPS
Chain of Cytochrome P450 2C9 (P11712 whole entry): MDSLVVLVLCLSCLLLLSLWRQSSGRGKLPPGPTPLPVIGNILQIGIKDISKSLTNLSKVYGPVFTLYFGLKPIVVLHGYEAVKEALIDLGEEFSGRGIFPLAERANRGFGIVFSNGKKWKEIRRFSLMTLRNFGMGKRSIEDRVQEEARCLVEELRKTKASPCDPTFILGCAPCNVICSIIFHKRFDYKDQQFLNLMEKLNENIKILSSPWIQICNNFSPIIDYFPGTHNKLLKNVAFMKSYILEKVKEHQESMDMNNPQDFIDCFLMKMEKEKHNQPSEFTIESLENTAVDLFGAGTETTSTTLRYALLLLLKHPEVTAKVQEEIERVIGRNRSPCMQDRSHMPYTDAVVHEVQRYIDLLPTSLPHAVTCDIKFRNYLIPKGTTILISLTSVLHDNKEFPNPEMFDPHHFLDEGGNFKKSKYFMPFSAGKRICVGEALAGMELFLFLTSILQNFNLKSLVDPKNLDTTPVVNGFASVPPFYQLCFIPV

O=C(N[C@H](Cc1c[nH]c2ccccc12)C(=O)Nc1ccncc1)c1ccc(N2CCN(c3ccc(F)c(F)c3)CC2)cc1F
Drug uptake [1]: Active
Drug uptake [2]: Active
Drug uptake [3]: Active
Drug uptake [4]: Active
Drug uptake [5]: Active
Drug uptake [6]: Active
Drug uptake [7]: Active
Drug uptake [8]: Active
Drug uptake [9]: Active
Drug uptake [10]: Active
Drug uptake [11]: Active
Drug uptake [12]: Active
Drug uptake [13]: Active
Drug uptake [14]: Active
inhibition in vivo at 50 mg/kg [15]: 98.6%
Activity [16]: Non-toxic
half-life [17]: 273 min
half-life [18]: 87 min
Tmax [19]: 4 h
Tmax [20]: 2.67 h
Cmax [21]: 2080 nM
Cmax [22]: 640 nM
AUC(0-t) [23]: 17.7 µM·h
AUC(0-t) [24]: 2.37 µM·h
CL/F [25]: 83.5 mL/min/kg
CL/F [26]: 562 mL/min/kg
Drug uptake [27]: Active
EC50 [28]: > 90 µM
EC50 [29]: > 90 µM

O=C(N[C@H](Cc1c[nH]c2ccccc12)C(=O)Nc1ccncc1)c1ccc(N2CCN(c3cccc(F)c3)CC2)cc1F
Drug uptake [1]: Active
Drug uptake [2]: Active
Drug uptake [3]: Active
Drug uptake [4]: Active
Drug uptake [5]: Active
Drug uptake [6]: Active
Drug uptake [10]: Active
Drug uptake [11]: Active
Drug uptake [12]: Active
Drug uptake [13]: Active
Drug uptake [14]: Active
Kd [30]: 290 nM
Ratio [31]: 10
inhibition in vivo at 25 mg/kg [32]: 47.7%
t1/2 [33]: 6 min
t1/2 [34]: 18 min
t1/2 [35]: 20 min
inhibition (INH) [36]: 5%
inhibition (INH) [37]: 95%
inhibition (INH) [38]: 52%
inhibition (INH) [39]: 84%
EC50 [40]: 59 nM
Activity [16]: Non-toxic
Drug uptake [27]: Active
inhibition in vivo at 40 mg/kg [41]: 97.9%
